Measurements from ChEMBL document CHEMBL4382237, “Design, Synthesis, and Biological Evaluation of 2-Nitroimidazopyrazin-one/-es with Antitubercular and Antiparasitic Activity” (J Med Chem, 2018).
≈ marks a conversion by molar mass, not a printed value. Calls of active or inactive are those of the source. No cut-off for these calls is given here.

Legend:
Giardia intestinalis [1] = test: Antiparasitic activity against Giardia lamblia WB trophozoites after 24 to 48 hrs by CellTiter-Glo luminescent cell viability assay; conditions: Giardia duodenalis
[2] = system: Trypanosoma brucei brucei; test: Antiparasitic activity against bloodstream form of Trypanosoma brucei brucei strain 427 after 48 hrs by resazurin dye-based assay; format: functional, organism-based; conditions: for IC50: strain 427, 48 h
Entamoeba histolytica = test: Antiparasitic activity against Entamoeba histolytica HM-1:IMSS trophozoites after 24 to 48 hrs by CellTiter-Glo luminescent cell viability assay; format: functional, organism-based
In short: (§1)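 Axenic trophozoites were kept in TYI-S-33 with penicillin (100 U/mL) and streptomycin (100 µg/mL) and harvested in log phase. 5000 parasites per well were exposed to a final 8-point two-fold series of 0.39–50 µM, from 10 mM DMSO stocks. Plates were incubated 24–48 h at 37 °C under anaerobic conditions. ATP luminescence viability was read in triplicate. Percent inhibition is given at the highest concentration tested.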

Giardia intestinalis [3] = test: Antiparasitic activity against Giardia lamblia WB trophozoites after 24 to 48 hrs by CellTiter-Glo luminescent cell viability assay; conditions: Giardia duodenalis
HEK293 = test: Cytotoxicity against HEK293 cells after 24 hrs by resazurin dye-based fluorescence assay; format: cell-based; conditions: human, hek293, 24 h
In short: (§2)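 HEK293 (3000/well) and HepG2 (5000/well) were grown 24 h in DMEM with 10% FBS at 37 °C, 5% CO2. Cells were then exposed 24 h to a dilution series up to 100 µM (0.5% DMSO). 5 µM resazurin was added for 2 h, read at ex 560/em 590. 1% Triton X-100 served as lysis control. CC50 was derived from the curves.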

Cryptococcus neoformans = test: Antifungal activity against Cryptococcus neoformans H99 ATCC […] broth microdilution assay; format: functional; conditions: var. grubii H99 ATCC 208821
In short: (§3)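 Broth microdilution run essentially per an earlier report. MIC taken as the lowest concentration with no visible growth. Replicates typically agreed within one 2-fold dilution. The median MIC is reported, with a range where the median fell between two tested concentrations.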

[4] = system: Mycobacterium tuberculosis; test: Antibacterial activity against Mycobacterium tuberculosis H37Rv after 5 days under normoxic condition by resazurin dye-based fluorescence assay; format: functional, organism-based
In short: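 H37Rv grown in 7H9/ADC/glycerol/Tyloxapol to mid-exponential phase, diluted to OD600 0.001 (~2 x 10^4 CFU/mL) in 7H9S with serially diluted compound. Incubated 5 days at 37 °C, then resazurin and Tween-80 added. Fluorescence (ex 530/em 590 nm) read after 24 h, normalised to no-drug and no-bacteria wells.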

[5] = Protein binding in human plasma at 5 uM after 30 mins by LC-MS/MS analysis based ultrafiltration method; conditions: 0.5 h
Candida albicans = test: Antifungal activity against Candida albicans ATCC 90028 by broth microdilution assay; format: functional
In short: as §3

Escherichia coli = test: Antibacterial activity against Escherichia coli ATCC 25922 by broth microdilution assay; format: functional
In short: as §3

Staphylococcus aureus = test: Antibacterial activity against methicillin-resistant Staphylococcus aureus ATCC […] by broth microdilution assay; format: functional
[6] = Metabolic stability in CD-1 mouse liver microsomes assessed as parent compound remaining at 3 uM after 2 hrs by LC-MS/MS analysis
Acinetobacter baumannii = test: Antibacterial activity against Acinetobacter baumannii ATCC 19606 by broth microdilution assay; format: functional; conditions: ATCC 19606 = CIP 70.34 = JCM 6841
In short: as §3

[7] = Metabolic stability in CD-1 mouse plasma assessed as parent compound remaining at 3 uM after 2 hrs by LC-MS/MS analysis
Clostridioides difficile = test: Antibacterial activity against Clostridium difficile 630 ATCC BAA-1382 by broth microdilution assay; format: functional
In short: as §3

[8] = Metabolic stability in human liver microsomes assessed as parent compound remaining at 3 uM after 2 hrs by LC-MS/MS analysis
[9] = Metabolic stability in human plasma assessed as parent compound remaining at 3 uM after 2 hrs by LC-MS/MS analysis
Pseudomonas aeruginosa = test: Antibacterial activity against Pseudomonas aeruginosa ATCC 27853 by broth microdilution assay; format: functional
In short: as §3

Klebsiella pneumoniae = test: Antibacterial activity against Klebsiella pneumoniae 700603 by broth microdilution assay; format: functional
In short: as §3

[10] = system: Mycobacterium tuberculosis; test: Antibacterial activity against non-replicating Mycobacterium tuberculosis H37Rv after 5 days under hypoxic condition by resazurin dye-based fluorescence assay; format: functional; conditions: 120 h
In short: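 Same H37Rv inoculum (OD600 0.001, ~2 x 10^4 CFU/mL) in 7H9S with serially diluted compound. Plates held 5 days at 0.1% oxygen, then resazurin plus Tween-80 added.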

HepG2 = test: Cytotoxicity against human HepG2 cells after 24 hrs by resazurin dye-based fluorescence assay; format: cell-based; conditions: hepg2, 24 h
In short: as §2

[11] = Apparent permeability across basolateral to apical side in human Caco2 cells assessed as mean drug recovery at 2 uM after 2 hrs by lucifer yellow dye-based LC-MS/MS analysis; conditions: Caco-2
[12] = Apparent permeability across apical to basolateral side in human Caco2 cells assessed as mean drug recovery at 2 uM after 2 hrs by lucifer yellow dye-based LC-MS/MS analysis; conditions: caco-2, 2 h
Giardia intestinalis [13] = test: Antiparasitic activity against Giardia lamblia WB trophozoites assessed as inhibition of parasitic growth at 50 uM after 24 to 48 hrs by CellTiter-Glo luminescent cell viability assay relative to control; format: functional; conditions: Giardia duodenalis, read-out: GI
In short: as §1

[14] = system: Trypanosoma brucei brucei; test: Antiparasitic activity against bloodstream form of Trypanosoma brucei brucei strain 427 assessed as inhibition of parasitic growth at 40 uM after 48 hrs by resazurin dye-based assay relative to control; format: functional; conditions: strain 427, 48 h, read-out: GI
[15] = buffer, 24 h, 200 µM
[16] = buffer, pH 7.4, 24 h, 200 µM
physchem = conditions: PBS, pH 7.4
[17] = Apparent permeability across apical to basolateral side in human Caco2 cells at 2 uM after 2 hrs by lucifer yellow dye-based LC-MS/MS analysis; conditions: caco-2, 2 h
[18] = Apparent permeability across basolateral to apical side in human Caco2 cells at 2 uM after 2 hrs by lucifer yellow dye-based LC-MS/MS analysis; conditions: caco-2, 2 h

| SMILES | IC50 (Giardia intestinalis [3]) [µM] | IC50 (Giardia intestinalis [3]; read-out: pIC50 (converted)) [µM] | MIC [4] [µg/mL] | Stability [6] [%] | Stability [7] [%] | Stability [8] [%] | Stability [9] [%] | IC50 ([2]; read-out: IC50) [nM] | IC50 ([2]; read-out: pIC50 (converted)) [nM] | MIC [10] [µg/mL] | IC50 (Entamoeba histolytica; read-out: IC50) [µM] | recovery at 2 h, 2 µM [11] [%] | Drug recovery [12] [%] | IC50 (Entamoeba histolytica; read-out: pIC50 (converted)) [µM] | other results |
| --- | --- | --- | --- | --- | --- | --- | --- | --- | --- | --- | --- | --- | --- | --- | --- |
| O=c1c2nccn2ccn1Cc1ccccc1 |  |  |  |  |  |  |  |  |  |  |  |  |  |  | Activity (Giardia intestinalis [1]): inactive; Activity [2]: inactive; Activity (Entamoeba histolytica): inactive |
| O=c1c2nc([N+](=O)[O-])cn2ccn1Cc1ccc(F)cc1 | 6.4 | 6.31 | 1 (≈ 3.47 µM) | > 99 | > 99 | 99 | 98 | 2900 | 3160 | 2 (≈ 6.94 µM) | > 50 |  |  |  | CC50 (HEK293): > 100 µM; MIC (Cryptococcus neoformans): > 32 µg/mL; PPB [5]: 82%; MIC (Candida albicans): > 32 µg/mL; MIC (Escherichia coli): > 32 µg/mL; MIC (Staphylococcus aureus): > 32 µg/mL; MIC (Acinetobacter baumannii): > 32 µg/mL; MIC (Clostridioides difficile): > 64 µg/mL; MIC (Pseudomonas aeruginosa): > 32 µg/mL; MIC (Klebsiella pneumoniae): > 32 µg/mL; CC50 (HepG2): > 100 µM |
| C[C@H]1O[C@@H](O[C@H]2[C@@H](O)C[C@H](O[C@H]3[C@@H](O)C[C@H](O[C@H]4CC[C@@]5(C)[C@H](CC[C@@H]6[C@@H]5C[C@@H](O)[C@]5(C)[C@@H](C7=CC(=O)OC7)CC[C@]65O)C4)O[C@@H]3C)O[C@@H]2C)C[C@H](O)[C@@H]1O [DIGOXIN] |  |  |  |  |  |  |  |  |  |  |  | 88 | < 72 |  |  |
| Cc1cn2cc([N+](=O)[O-])nc2c(OCCO)n1 |  |  |  |  |  |  |  |  |  | > 32 | > 50 |  |  | > 50.1 | inhibition of growth at 50 µM (Giardia intestinalis [13]): 80%; inhibition of growth at 40 µM [14]: 56% |
| Cc1cn2cc([N+](=O)[O-])nc2c(OCc2ccc(OC(F)(F)F)cc2)n1 | 7.4 | 7.94 | >32 | 7.9 | > 99 | 69 | 94 | > 40000 | > 39800 | > 32 | 9.5 |  |  | 10 | PPB [5]: > 99% |
| Cc1ccc(Cn2c(C)c(C)n3cc([N+](=O)[O-])nc3c2=O)cc1 | 5.2 | 5.01 | 2 (≈ 6.4 µM) |  |  |  |  | 250 | 251 | 4 (≈ 12.8 µM) | 33 |  |  | 31.6 | log(Kinetic_solubility) [15]: < -5; log(Kinetic_solubility) [16]: < -5; solubility kinetic at 24 h, 200 µM (physchem): < 10 µM |
| O=c1c2nc([N+](=O)[O-])cn2ccn1Cc1cccc(OC(F)(F)F)c1 |  |  |  | > 99 | 97 | > 99 | > 99 |  |  |  |  | 99 | 88 |  | Papp [17]: 24 ×10⁻⁶ cm/s; Papp [18]: 24 ×10⁻⁶ cm/s; MIC (Clostridioides difficile): > 64 µg/mL |
| O=[N+]([O-])c1cn2c(n1)OC[C@@H](OCc1ccc(OC(F)(F)F)cc1)C2 [PRETOMANID] |  |  |  |  |  |  |  |  |  |  |  | 101 | 81 |  | Papp [17]: 29 ×10⁻⁶ cm/s; Papp [18]: 22 ×10⁻⁶ cm/s |
